The text below walks through data of ChEMBL document CHEMBL4024774 (J Med Chem, 2017).

Activity calls are given as the source filed them. The rule behind the calls is not given here.

Data set [1] has as its target Sodium-dependent dopamine transporter (Rattus norvegicus, UniProt P23977). Put plainly: Displacement of [3H]WIN35428 from Sprague-Dawley rat brain DAT after 120 mins by liquid scintillation counting method. The essentials:
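Rat striatal membranes (male Sprague-Dawley) in sucrose phosphate buffer pH 7.4. […] Terminated by filtration on GF/B filters presoaked in 0.05% PEI, then scintillation counting.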
(Loss of bound radioactivity is the signal in a displacement assay; it reports binding, not function.)

The target in data set [2] is Sodium-dependent serotonin transporter (Rattus norvegicus, UniProt P31652). Put plainly: Displacement of [3H]citalopram from Sprague-Dawley rat brain SERT after 60 mins by liquid scintillation counting method. An outline of the steps:
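Male Sprague-Dawley rat brain stem membranes in 50 mM Tris with 120 mM NaCl and 5 mM KCl, pH 7.4. […] Nonspecific binding with 10 μM fluoxetine. Filtered on GF/B filters presoaked in 0.3% PEI, scintillation counted.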

The nature of data set [3]: Displacement of [3H]nisoxetine from Sprague-Dawley rat brain NET after 180 mins by liquid scintillation counting method. An outline of the steps:
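Frontal cortex membranes from male Sprague-Dawley rats in 50 mM Tris, 120 mM NaCl, 5 mM KCl, pH 7.4. […] Nonspecific binding with 1 μM desipramine. Methanol level held constant across tubes. Filtered on GF/B filters in 0.05% PEI.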

The nature of data set [4]: Inhibition of […] uptake at human DAT […] mutant expressed in African green monkey COS7 cells after 90 mins. The format is cell-based. An outline of the steps: (§1)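 Whole COS7 cells transiently expressing human DAT WT or the Y156F mutant, washed in ice-cold uptake buffer. Incubated with [³H]WIN 35,428 and inhibitor (1 nM–1 mM, 12 concentrations) at 5 °C to equilibrium (>90 min). Triplicates. Ki from IC50 by nonlinear regression and Cheng–Prusoff. Ratio is Y156F Ki over WT Ki.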

The species entered for another data set is Homo sapiens. Put plainly: Selectivity ratio of Ki for human DAT […] mutant expressed in African green monkey COS7 cells to Ki for wild type human DAT expressed in African green monkey COS7 cells. The format is cell-based. The essentials: as §1
Data set [5] concerns the target T1, Sodium-dependent dopamine transporter (Homo sapiens, UniProt Q01959). The data set is described as follows: Inhibition of […] uptake at wild type human DAT expressed in African green monkey COS7 cells after 90 mins. The format is cell-based. The essentials: as §1
Data set [6] concerns the target T1, Sodium-dependent dopamine transporter. Put plainly: Inhibition of [3H]DA uptake at wild type human DAT expressed in African green monkey COS7 cells after 5 mins by beta scintillation counting method. Format: cell-based. An outline of the steps: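 COS7 cells transiently transfected with synthetic human DAT and assayed 2 days later. Preincubated with inhibitor (1 nM–1 mM, 12 concentrations) in HEPES uptake buffer pH 7.4 containing ascorbate and a COMT inhibitor. 6–10 nM [³H]DA added for 5 min at rt. Nonspecific uptake with 1 μM nomifensine. Cells lysed in SDS and scintillation counted. Run in triplicate. Ki from IC50 by Cheng–Prusoff.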

For data set [7], the target named is Voltage-gated inwardly rectifying potassium channel KCNH2 (Homo sapiens, UniProt Q12809). The data set is described as follows: Displacement of [3H]Dofetilide from human ERG expressed in HEK cells after 180 mins by scintillation counting method. The format is cell-based.
Sequence of Voltage-gated inwardly rectifying potassium channel KCNH2 (Q12809 whole entry): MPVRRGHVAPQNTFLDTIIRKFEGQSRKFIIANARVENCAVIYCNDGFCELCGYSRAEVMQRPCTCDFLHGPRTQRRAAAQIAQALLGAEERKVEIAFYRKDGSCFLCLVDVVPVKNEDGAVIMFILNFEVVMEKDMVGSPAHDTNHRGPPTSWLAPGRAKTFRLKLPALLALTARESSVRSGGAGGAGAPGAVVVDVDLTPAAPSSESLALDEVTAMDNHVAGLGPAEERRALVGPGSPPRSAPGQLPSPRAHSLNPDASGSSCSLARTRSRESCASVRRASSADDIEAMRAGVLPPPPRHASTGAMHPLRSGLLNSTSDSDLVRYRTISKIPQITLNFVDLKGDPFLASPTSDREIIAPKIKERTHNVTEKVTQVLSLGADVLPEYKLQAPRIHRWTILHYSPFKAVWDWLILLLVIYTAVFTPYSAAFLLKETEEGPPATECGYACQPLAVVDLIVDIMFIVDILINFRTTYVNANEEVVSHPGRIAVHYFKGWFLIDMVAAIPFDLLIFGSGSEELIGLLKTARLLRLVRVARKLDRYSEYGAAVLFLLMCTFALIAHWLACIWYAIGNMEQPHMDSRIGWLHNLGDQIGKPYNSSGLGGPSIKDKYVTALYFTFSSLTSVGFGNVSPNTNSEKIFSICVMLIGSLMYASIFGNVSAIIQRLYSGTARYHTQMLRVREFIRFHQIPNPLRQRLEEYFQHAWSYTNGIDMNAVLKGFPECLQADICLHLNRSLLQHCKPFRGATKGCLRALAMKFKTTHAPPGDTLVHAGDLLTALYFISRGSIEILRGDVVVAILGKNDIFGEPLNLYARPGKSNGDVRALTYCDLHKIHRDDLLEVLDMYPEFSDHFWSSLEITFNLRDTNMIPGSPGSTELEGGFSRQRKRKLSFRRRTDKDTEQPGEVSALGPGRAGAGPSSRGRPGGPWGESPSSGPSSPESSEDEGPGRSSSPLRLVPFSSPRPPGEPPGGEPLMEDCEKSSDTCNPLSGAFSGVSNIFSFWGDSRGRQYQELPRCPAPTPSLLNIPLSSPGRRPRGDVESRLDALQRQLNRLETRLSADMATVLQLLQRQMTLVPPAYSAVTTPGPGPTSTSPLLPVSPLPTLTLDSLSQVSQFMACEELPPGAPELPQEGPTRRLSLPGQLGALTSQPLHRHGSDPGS
Data set [8] in a line: Selectivity ratio of IC50 for human ERG expressed in HEK cells to Ki for Sprague-Dawley rat brain DAT. Format: cell-based.
In data set [9] the test system is Mus musculus. Put plainly: Decrease in locomotory activity in Swiss Webster mouse at 3 to 30 mg/kg, ip after 1 hr relative to control. The format is functional, organism-based. The essentials: (§2)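 Male Swiss Webster mice, ambulatory activity counted in 40 cm³ clear acrylic chambers over a 1 h session with no prior habituation. Drug given i.p. at 1 mL/kg immediately before the session. 6 mice per dose, each used once. Analysed by ANOVA then Dunnett's test against vehicle.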

The test system of data set [10] is Mus musculus. The data set is described as follows: Effect on execution of behavioral task in Swiss Webster mouse assessed as overall group response rate at 0.3 to 30 mg/kg, ip relative to control. The format is organism-based. The conditions noted are these: in vivo. The essentials:
(§3)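 Testing began after ≥85% correct responding on 4 consecutive sessions. Test drug given i.p. at 0.1–30 mg/kg, 5 or 30 min before the session, with 10 consecutive responses on either lever reinforced. ED50 taken from a linear fit. Response rate expressed as % of saline. 6 mice.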

Another data set relates to Liver. Put plainly: Metabolic stability in mouse liver microsomes assessed as parent compound remaining at 10 uM after 1 hr in presence of NADPH by LC/MS/MS analysis. The format is ADME, microsome. The essentials:
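Mouse liver microsomes at 0.5 mg/mL with test compound at 10 μM final, in 100 mM potassium phosphate pH 7.4 with an NADPH regenerating system (1.3 mM NADPH). Reaction started by adding microsomes. Controls run without cofactor. Parent remaining measured by LC/MS/MS on a C18 column with formic acid/acetonitrile gradient. Triplicate.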
On the technique in general: Microsomes from liver hold many membrane-bound enzymes, among them those of drug oxidation.

In data set [11] the test system is Mus musculus. Put plainly: Decrease in locomotory activity in Swiss Webster mouse at 56 mg/kg, ip after 1 hr relative to control. Format: functional. Also noted: scale not given: the % may be the effect or the level left. An outline of the steps: as §2
Data set [12] deals with Mus musculus. The data set is described as follows: Effect on discriminating cocaine from saline in Swiss Webster mouse assessed as cocaine lever response at 0.3 to 30 mg/kg, ip administered 5 to 30 mins prior to training session relative to control. The format is functional. An outline of the steps: as §3

Sequence of Sodium-dependent serotonin transporter (P31652 whole entry): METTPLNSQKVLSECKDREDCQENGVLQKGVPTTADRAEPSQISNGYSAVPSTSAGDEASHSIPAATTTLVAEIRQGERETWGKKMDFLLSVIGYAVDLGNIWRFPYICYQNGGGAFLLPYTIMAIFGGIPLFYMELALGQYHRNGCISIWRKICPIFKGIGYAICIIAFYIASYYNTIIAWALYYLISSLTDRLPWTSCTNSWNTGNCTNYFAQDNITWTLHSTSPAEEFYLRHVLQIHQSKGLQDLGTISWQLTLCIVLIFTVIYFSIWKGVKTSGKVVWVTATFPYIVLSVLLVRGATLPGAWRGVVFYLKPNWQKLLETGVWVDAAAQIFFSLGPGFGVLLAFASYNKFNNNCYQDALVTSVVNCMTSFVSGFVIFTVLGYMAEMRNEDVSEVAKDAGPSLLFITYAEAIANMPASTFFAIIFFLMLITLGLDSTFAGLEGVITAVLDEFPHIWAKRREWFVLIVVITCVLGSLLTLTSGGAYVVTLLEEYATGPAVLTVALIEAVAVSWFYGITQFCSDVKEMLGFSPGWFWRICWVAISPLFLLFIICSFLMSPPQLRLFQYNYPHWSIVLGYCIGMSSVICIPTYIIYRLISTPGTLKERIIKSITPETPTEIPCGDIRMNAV
Sequence of Sodium-dependent dopamine transporter (Rattus norvegicus, UniProt P23977) (P23977 whole entry): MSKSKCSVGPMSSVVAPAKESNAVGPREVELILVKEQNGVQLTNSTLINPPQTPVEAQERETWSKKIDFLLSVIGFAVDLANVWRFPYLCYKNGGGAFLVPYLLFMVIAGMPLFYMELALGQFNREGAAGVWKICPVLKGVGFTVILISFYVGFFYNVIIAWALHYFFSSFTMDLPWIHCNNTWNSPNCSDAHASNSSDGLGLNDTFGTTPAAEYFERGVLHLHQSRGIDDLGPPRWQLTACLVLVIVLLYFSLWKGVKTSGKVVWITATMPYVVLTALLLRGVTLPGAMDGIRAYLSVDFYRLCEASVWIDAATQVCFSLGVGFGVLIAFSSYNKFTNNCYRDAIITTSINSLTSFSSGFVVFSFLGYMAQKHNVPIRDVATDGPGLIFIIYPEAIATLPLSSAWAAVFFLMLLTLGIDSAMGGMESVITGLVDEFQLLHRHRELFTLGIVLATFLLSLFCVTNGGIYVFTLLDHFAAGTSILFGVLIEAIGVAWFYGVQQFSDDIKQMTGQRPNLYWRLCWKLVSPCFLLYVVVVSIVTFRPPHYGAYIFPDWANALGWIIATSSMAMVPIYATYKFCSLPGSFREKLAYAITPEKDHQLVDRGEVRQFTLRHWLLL
T1 sequence (Q01959 whole entry): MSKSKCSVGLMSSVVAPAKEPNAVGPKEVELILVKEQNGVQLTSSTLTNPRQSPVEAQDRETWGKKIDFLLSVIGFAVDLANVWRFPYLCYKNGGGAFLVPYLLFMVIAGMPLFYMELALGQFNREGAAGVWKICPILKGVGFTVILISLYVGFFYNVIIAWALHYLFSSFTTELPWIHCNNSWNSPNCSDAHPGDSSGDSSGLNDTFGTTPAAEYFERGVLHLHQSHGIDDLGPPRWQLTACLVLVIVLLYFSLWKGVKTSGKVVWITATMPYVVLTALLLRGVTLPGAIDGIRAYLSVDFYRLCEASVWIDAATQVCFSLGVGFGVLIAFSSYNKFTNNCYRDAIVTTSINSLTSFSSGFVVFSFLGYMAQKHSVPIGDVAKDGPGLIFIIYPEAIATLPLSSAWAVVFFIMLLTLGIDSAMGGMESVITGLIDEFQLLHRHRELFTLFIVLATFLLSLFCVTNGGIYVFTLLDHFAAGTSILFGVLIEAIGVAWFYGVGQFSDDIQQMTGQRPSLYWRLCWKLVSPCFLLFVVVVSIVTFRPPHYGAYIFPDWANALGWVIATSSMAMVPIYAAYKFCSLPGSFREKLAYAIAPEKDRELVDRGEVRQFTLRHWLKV

As to `Fc1ccc(C(OC2CC3CCC(C2)N3CCN2CCCCC2)c2ccc(F)cc2)cc1` (stereo not drawn), the results for the Ki in data set [1], in [2] and in [3] were 13.2 nM, 1.46 µM and 370 nM, respectively.

For `CCCCN1C2CCC1CC(NC(c1ccc(F)cc1)c1ccc(F)cc1)C2` (stereo not drawn), the Ki in data set [4] worked out at 355 nM; in data set [5] it was 24 nM; in data set [6] it was 62 nM. For the same compound, in the data set listed under Homo sapiens, the Ratio Ki stood at 15.

Regarding `Cc1ccc(-c2cc([C@@H]3C4CCC(C[C@@H]3OC(c3ccc(F)cc3)c3ccc(F)cc3)N4C)on2)cc1` (mixture of isomers), the figures for the Ki in data set [1], in [2] and in [3] were 93.5 nM, 4.41 µM and 2710 nM, respectively.

For the compound `NCCN1C2CCC1CC(OC(c1ccc(F)cc1)c1ccc(F)cc1)C2` (stereo not drawn), the values for the Ki in [1], in data set [2] and in data set [3] were 5.59 nM, 4.6 µM and 1420 nM, respectively.

Consider `CCOC(=O)[C@@H]1C2CCC(C[C@@H]1OC(c1ccc(F)cc1)c1ccc(F)cc1)N2CC1CC1` (mixture of isomers), for which the Ki amounted to 12 nM in data set [1], 3.73 µM in data set [2] and 555 nM in data set [3].

As for `CN1C2CCC1[C@@H](c1cc(-c3ccc(F)cc3)no1)[C@@H](OC(c1ccc(F)cc1)c1ccc(F)cc1)C2` (mixture of isomers), the Ki in [1] came out at 69.2 nM; in data set [2], 2.99 µM; in [3] it was 1640 nM.

Turning to `Fc1ccc(C(OC2CC3CCC(C2)N3CCc2c[nH]c3ccccc23)c2ccc(F)cc2)cc1` (stereo not drawn), the Ki in [1] turned out to be 29.2 nM; in data set [4] it was 1700 nM; in data set [2], 0.49 µM; in data set [3], 7350 nM; in [5], 253 nM. Also, in the data set listed under Homo sapiens, the Ratio Ki came out at 6.7.

For the compound `Fc1ccc(C(NC2CC3CCC(C2)N3CCN2CCCCC2)c2ccc(F)cc2)cc1` (stereo not drawn), the Ki in [1] worked out at 10.6 nM; in data set [2] it was 3.78 µM; in data set [3] it was 612 nM.

For the compound `CN1C2CCC1[C@@H](c1cc(-c3ccccc3)no1)[C@@H](OC(c1ccc(F)cc1)c1ccc(F)cc1)C2` (mixture of isomers), the Ki is 60.8 nM in data set [1]; 3490 nM in data set [4]; 3.83 µM in data set [2]; 1100 nM in data set [3]; 1480 nM in data set [5]; 1300 nM in data set [6]. In addition, in the data set listed under Homo sapiens, the Ratio Ki came out at 2.4.

`CN1C2CCC1[C@@H](c1cc(-c3ccccc3)no1)C(OC(c1ccc(F)cc1)c1ccc(F)cc1)C2` (single isomer, unassigned): the Ki was 14.4 nM in [1]; 183 nM in [4]; 1.32 µM in data set [2]; 413 nM in [3]; 28 nM in [5]; 212 nM in data set [6]. For the same compound, the Ratio Ki in the data set filed under Homo sapiens was 6.5.

Take `C=C[C@@H]1C2CCC(C[C@@H]1OC(c1ccc(F)cc1)c1ccc(F)cc1)N2CCN(C)C` (mixture of isomers): the figures for the Ki in data set [1] and in data set [2] were 13.5 nM and 5.1 µM, respectively.

`CN(C)CCN1C2CCC1CC(NC(c1ccc(F)cc1)c1ccc(F)cc1)C2` (stereo not drawn): the Ki was 14.3 nM in data set [1]; 202 nM in [4]; 12 µM in data set [2]; 4010 nM in data set [3]; 16 nM in data set [5]; 40 nM in [6]. The same compound registered an IC50 in [7] of 5.48 µM. Further, in data set [8], the Selectivity ratio is 383. In addition, the Ratio Ki in the data set listed under Homo sapiens is 20.

As to `CCOC(=O)[C@@H]1C2CCC(C[C@@H]1OC(c1ccc(F)cc1)c1ccc(F)cc1)N2C[C@H](N)C(C)C` (mixture of isomers), the Ki in data set [1] came to 53.8 nM; in [4] it was 1560 nM; in [2] it was 1.37 µM; in data set [3] it was 4470 nM; in [5], 221 nM; in [6], 1050 nM. For the same compound, the Ratio Ki in the data set filed under Homo sapiens came to 7.1.

Regarding `CN(C)CCN1C2CCC1CC(OC(c1ccc(F)cc1)c1ccc(F)cc1)C2` (stereo not drawn), the Ki in data set [1] stood at 12 nM; in data set [4] it was 63 nM; in data set [2], 3.15 µM; in data set [3], 933 nM; in [5] it was 10 nM; in [6] it was 47 nM. For the same compound, the result in the data set with Mus musculus [9] was Active. The Activity with Mus musculus [10] is reported as less than 50%; with Mus musculus [11], 14%; with Mus musculus [12] it was 23%. Besides, the Stability with Liver was determined as 88%. Further, the IC50 in data set [7] worked out at 8.23 µM. In addition, the Selectivity ratio in data set [8] stood at 686. Further, the Ratio Ki in the data set listed under Homo sapiens was found to be 6.3.

For `CN1C2CCC1[C@@H](c1cc(-c3ccc(Cl)cc3)no1)[C@@H](OC(c1ccc(F)cc1)c1ccc(F)cc1)C2` (mixture of isomers), the figures for the Ki in data set [1], in [2] and in [3] were 66.6 nM, 0.756 µM and 1580 nM, respectively.

On to `Cc1ccc(-c2cc(C3C(c4ccc(Cl)cc4)CC4CCC3N4C)on2)cc1` (stereo not drawn), for which the Ki in [1] was 10.7 nM; in data set [4], 140 nM; in data set [2], 23.5 µM; in data set [3] it was 1170 nM; in [5] it was 35 nM; in [6] it was 16 nM. In addition, in the data set listed under Homo sapiens, the Ratio Ki is 4.

In the case of `Fc1ccc(C(OC2CC3CCC(C2)N3CC2CC2)c2ccc(F)cc2)cc1` (stereo not drawn), the Ki in [1] is 24.6 nM; in data set [2], 1.42 µM; in data set [3] it was 1640 nM. For the same compound, in [7], the IC50 stood at 3.96 µM. Moreover, the Selectivity ratio in data set [8] was 161.

With `CC(C)[C@@H](N)CN1C2CCC1CC(OC(c1ccc(F)cc1)c1ccc(F)cc1)C2` (stereo partly drawn), the Ki in data set [1] amounted to 13.2 nM; in data set [4] it was 307 nM; in data set [2] it was 3.87 µM; in data set [3], 2130 nM; in data set [5], 81 nM; in data set [6], 133 nM. In addition, the Selectivity ratio in data set [8] was determined as 345. Besides, the Ratio Ki in the data set filed under Homo sapiens came out at 3.8.

Regarding `CC(C)[C@@H](N)CN1C2CCC1CC(NC(c1ccc(F)cc1)c1ccc(F)cc1)C2` (stereo partly drawn), the Ki in [1] worked out at 21 nM; in data set [2], 5.4 µM; in data set [3], 2350 nM.

For the compound `Cc1ccc(C2CC3CCC(C2c2cc(-c4ccc(Cl)cc4)no2)N3C)cc1` (stereo not drawn), the Ki in data set [1] was determined as 8.55 nM; in data set [4], 242 nM; in [2] it was 29.1 µM; in data set [3] it was 887 nM; in [5] it was 27 nM; in data set [6], 9.7 nM. For the same compound, in the data set filed under Homo sapiens, the Ratio Ki stood at 9.

Take `CCOC(=O)[C@@H]1C2CCC(C[C@@H]1OC(c1ccc(F)cc1)c1ccc(F)cc1)N2CCc1c[nH]c2ccccc12` (mixture of isomers): the Ki in data set [1] was 26.1 nM; in [4] it was 1080 nM; in data set [2], 0.746 µM; in [3], 1450 nM; in [5], 147 nM; in data set [6], 944 nM.

What is called Ki is a dissociation constant, usually derived from enzyme kinetics or from competition with a known ligand. Broadly, the IC50 is the concentration that inhibits the measured activity by half.
